Measured values pooled from the literature.
Protocols differ between the studies behind these lines.
Target: Mitogen-activated protein kinase 14 (MAPK14, Homo sapiens, UniProt Q16539)

SMILES	test	conditions	remaining binding [%]
COc1ccnn2ncc(-c3ccnc(N(C)C)n3)c12	binding	1 µM	87
COc1cc(-c2cn(C3CCc4ccccc4N(CC(F)(F)F)C3=O)nn2)ccc1-n1ccc(C)n1 (stereo not shown)	cell-free assay, competition with immobilised ligand	1 µM	94
F[C@@H]1CCN(c2nccc(-c3cnn4ncccc34)n2)C1	binding	1 µM	100
O=C(NCCCN1CCOCC1)c1ccc(Nc2nccc(-c3cc4ccccc4s3)n2)cc1	binding, competition with immobilised ligand	1 µM	96
O=C(O)[C@H]1[C@H](Cn2nnc3ccccc3c2=O)CC[C@@H]1C(=O)c1ccc(OCCC2CCOCC2)cc1	cell-free assay, competition with immobilised ligand	1 µM	85
C[C@H]1CCN(c2nccc(-c3cnn4ncccc34)n2)C1	binding	1 µM	100
C[C@@H]1CN(c2ccc3ncc(-c4ccc5[nH]nc(C6CC6)c5c4)n3n2)C[C@H](C)O1	binding, competition with immobilised ligand	50 nM	100
O=C(c1ccc(Nc2ncc(Cl)c(-c3ccc(Cl)s3)n2)cc1)N1CCC(N2CCCC2)CC1	binding, competition with immobilised ligand	1 µM	91
Nc1ncc2c(n1)-c1c([nH]c3ccc(C#CC4CC4)cc13)CCCC2	binding, competition with immobilised ligand	1 µM	98
COC(=O)Nc1nc2ccc(C(=O)c3ccccc3)cc2[nH]1	cell-free assay, competition with immobilised ligand	10 µM	17
CC(=O)c1c(NS(C)(=O)=O)c2cc(-c3ccc(Cl)cc3)c(-c3ccc(Cl)cc3Cl)nc2n(C)c1=O	cell-free assay, competition with immobilised ligand	1 µM	100
COc1cnc(Nc2cccc(S(N)(=O)=O)c2)nc1N1CCN(c2ccccc2)CC1	binding, competition with immobilised ligand	1 µM	100
Nc1cnc(N2CCc3cc(S(=O)(=O)Nc4c(F)cc(Cl)cc4F)cc(N4CCCC4=O)c32)nc1	cell-free assay, competition with immobilised ligand	1 µM	100
c1cnn2ncc(-c3ccnc(N4CCC45COC5)n3)c2c1	binding	1 µM	87
CS(=O)(=O)c1cc(C2(NC(=O)c3cncc4c3cnn4-c3ccc(F)cc3)CC2)ccn1	cell-free assay, competition with immobilised ligand	1 µM	100
N[C@H]1CCN(c2nccc(-c3cnn4ncccc34)n2)C1	binding	1 µM	100
O=C(Nc1c[nH]nc1C(=O)NC1CCNCC1)c1cc(F)cc(F)c1	binding, competition with immobilised ligand	1 µM	100
CNC(=O)c1ccc(Nc2ncc(C(F)(F)F)c(NCc3nccnc3N(C)S(C)(=O)=O)n2)cc1	cell-free assay, competition with immobilised ligand	0.1 µM	100
N#Cc1ccccc1CSc1nnc2c(n1)[nH]c1ccccc12	binding, competition with immobilised ligand	10 µM	100
CC1CCCN1c1nccc(-c2cnn3ncccc23)n1 (stereo not shown)	binding	1 µM	100
CNCc1ccccc1-c1csc([C@@H](C)Nc2nc(C)nc3cc(OC)c(OC)cc23)c1	cell-free assay, competition with immobilised ligand	1 µM	87
COc1cnc(Nc2cccc(S(N)(=O)=O)c2)nc1N1CCN(c2ccccc2)C(=O)C1	binding, competition with immobilised ligand	1 µM	100
CN(CCCC(F)(F)F)c1nccc(-c2cnn3ncccc23)n1	binding	1 µM	100
O=C(N1CCS(=O)(=O)CC1)N1C[C@H](c2ccc(OC(F)(F)F)cc2)C[C@H](c2nc(C3CC3)no2)C1	cell-free assay, competition with immobilised ligand	1 µM	100
Cc1cnc(Nc2ccc(C(=O)N3CCC(N4CCCC4)CC3)cc2)nc1-c1cc2ccccc2s1	binding, competition with immobilised ligand	1 µM	100
